Here are results for six compounds from ChEMBL document CHEMBL2375295, “Site-specific and far-red-light-activatable prodrug of combretastatin A-4 using photo-unclick chemistry” (J Med Chem, 2013).

Data set [1] concerns MCF7. The experiment in a line: Ratio of IC50 for darktoxicity against human MCF7 cells to IC50 for cytotoxicity against human MCF7 cells in presence of diode laser light. It counts as functional.
The subject of data set [2] is Colon 26 (Mus musculus). The experiment in a line: Prodrug conversion in mouse Colon 26 cells assessed as death of neighboring cells at 50 nM incubated for 24 hrs followed by irradiation with diode laser light for 15 mins measured after 48 hrs by Calcein AM live cell staining assay. To be noted: colon 26, 0.05 µM.
For data set [3], the system named is MCF7. As to the kind of experiment: Cytotoxicity against human MCF7 cells incubated for 24 hrs followed by irradiated with diode laser light for 30 mins. It counts as functional, cell-based. To be noted: MCF7, light or radiation study. The method, boiled down:
(§1)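 MCF-7 cells were grown in α-MEM with 10% bovine growth serum, seeded at 5000/well and grown 24 h at 37 °C, 5% CO2. Compounds were diluted from 2 mM DMSO stocks into medium and incubated 24 h. Phototoxicity plates were shaken and irradiated at 690 nm, 5.6 mW/cm2 for 30 min. Dark plates were kept unlit for 30 min. After 3 days, MTT viability was read at A570 minus A650 and expressed as % of untreated.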

Data set [4] relates to Mus musculus. As to the kind of experiment: Toxicity in mouse Colon 26 cells allografted BALB/c mouse assessed as change in body weight at 2 to 4 umol/kg, ip qd for 2 days measured 30 mins post irradiation with diode laser light. It counts as organism-based. The note with it: in vivo. The method, boiled down: (§2)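 Colon 26 cells (2 × 10^6 in PBS) were implanted sc in the lower back-neck of 4–6-week-old BALB/c mice. Mice were used once tumors reached 3–5 mm diameter. Doses came from DMSO stocks diluted in 1% Tween 80/5% dextrose and filtered, given as 200 μL ip daily on days 0, 1 and 2. After 1.5 h mice were anesthetized (ketamine/xylazine) and tumors irradiated at 690 nm, 200 mW/cm2 for 30 min (360 J/cm2). Tumor volume was lw2/2 by caliper, and body weight was followed. Groups had six mice; control had three.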

Data set [5] has as its system Colon 26. As to the kind of experiment: Antitumor activity against mouse Colon 26 cells allografted in BALB/c mouse at 2 umol/kg, ip qd for 2 days measured 30 mins post irradiation with diode laser light. It counts as functional, organism-based. The method, boiled down: as §2
The target of data set [6] is T1, Tubulin (Homo sapiens) (UniProt P68371+Q9H4B7+P0DPH7+P68366+Q13509+Q71U36+P04350+Q3ZCM7+P07437+P68363+Q9BQE3+Q6PEY2+Q13885+Q9BVA1+Q9BUF5). As to the kind of experiment: Inhibition of tubulin polymerization (unknown origin) at 3 uM after 1 hr by fluorescence plate reader analysis. It counts as protein-complex assay. The method, boiled down: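 Kit-based fluorescence assay: tubulin plus GTP in buffer with test agent at 3 μM final, incubated at 37 °C. Polymerization was monitored kinetically at ex 360/em 450 nm against a vehicle-only control. Inhibition was assessed after 1 h incubation, as mean ± SD of three experiments.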

The subject of data set [7] is Colon 26. The experiment in a line: Antitumor activity against mouse Colon 26 cells allografted in BALB/c mouse at 4 umol/kg, ip qd for 2 days measured 30 mins post irradiation with diode laser light. It counts as functional, organism-based. The method, boiled down: as §2
The target of data set [8] is T1, Tubulin (Homo sapiens). The experiment in a line: Inhibition of tubulin polymerization (unknown origin) at 3 uM after 20 mins by fluorescence plate reader analysis. It counts as protein-complex assay.
In data set [9] the test system is MCF7. As to the kind of experiment: Darktoxicity against human MCF7 cells incubated for 24 hrs followed by 30 mins incubation in dark measured after 3 days by MTT assay. It counts as cell-based. The method, boiled down: as §1
The target in data set [10] is T1, Tubulin (Homo sapiens). The experiment in a line: Inhibition of tubulin polymerization (unknown origin) at 3 uM after 1 hr by fluorescence plate reader analysis.
Data set [11] concerns Colon 26 (Mus musculus). As to the kind of experiment: Prodrug conversion in mouse Colon 26 cells assessed as death of neighboring cells at 5 uM incubated for 24 hrs followed by irradiation with diode laser light for 15 mins measured after 48 hrs by Calcein AM live cell staining assay. The note with it: colon 26, 5 µM.
Data set [12] relates to Mus musculus. The experiment in a line: Biodistribution in nu/nu mouse at 24 umol/kg, ip followed by irradiation with diode laser light for 1.5 hrs by optical imaging analysis. It counts as ADME, organism-based. To be noted: in vivo, TDE = time-dependent effect. The method, boiled down:
(§3)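 The FRET probe was formulated as a Tween 80 paste, extracted into 5% dextrose, filtered, and quantified by CMP absorbance. It was given at 24 μmol/kg ip. At 1.5 h the neck region was irradiated with a 690 nm diode laser at 500 mW/cm2. Mice were under 2.5% isoflurane anesthesia, and fluorescence images were taken after 0, 10, 20 and 30 min irradiation.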

In data set [13] the test system is Mus musculus. The experiment in a line: Biodistribution in nu/nu mouse at 24 umol/kg, ip followed by irradiation with diode laser light for 1.5 hrs measured after 10 to 30 mins by optical imaging analysis. It counts as ADME, organism-based. The note with it: in vivo. The method, boiled down: as §3

Molecules are shown by their SMILES. Calls of active or inactive are those of the source. No cut-off for these calls is given here.

Turning to `COc1ccc(/C=C\c2cc(OC)c(OC)c(OC)c2)cc1OC(=O)/C=C/N1CCC(COC(=O)COc2ccc(-c3c4nc(c(-c5ccccc5)c5ccc(s5)c(-c5ccccc5)c5nc(c(-c6ccccc6)c6ccc3s6)C=C5)C=C4)cc2)CC1`, in the data set on MCF7 [1], the “Ratio IC50” value turned out to be 6. For the same compound, in the data set with Colon 26 (Mus musculus) [2], the Drug metabolism entry is given as “Active”. In addition, the concentration for half-maximal inhibition (IC50) in the data set on MCF7 [3] is 28 nM; in the data set with MCF7 [9], 164 nM. Besides, in the data set on Mus musculus [4], the Activity entry is “Non-toxic”. Moreover, the outcome in the data set with Colon 26 [5] and in the data set with Colon 26 [7] was Active. The compound also had an inhibition against Tubulin (Homo sapiens) [6] of 6%. The inhibition result at Tubulin (Homo sapiens) [8] is “inactive”.
Regarding `COc1ccc(/C=C\c2cc(OC)c(OC)c(OC)c2)cc1OCCCN1CCN(C(=O)COc2ccc(-c3c4nc(c(-c5ccccc5)c5ccc(s5)c(-c5ccccc5)c5nc(c(-c6ccccc6)c6ccc3s6)C=C5)C=C4)cc2)CC1`, the “Ratio IC50” value in the data set with MCF7 [1] was determined as 1.7. Besides, the half-inhibitory concentration (IC50) in the data set with MCF7 [3] turned out to be 1060 nM; in the data set on MCF7 [9] it was 1800 nM. Further, the inhibition on Tubulin (Homo sapiens) [6] was found to be 9%. Moreover, the inhibition entry on Tubulin (Homo sapiens) [8] is “inactive”.
`CC(=O)O[C@H]1C(=O)[C@@]2(C)[C@H]([C@H](OC(=O)c3ccccc3)[C@]3(O)C[C@H](OC(=O)[C@H](O)[C@@H](NC(=O)c4ccccc4)c4ccccc4)C(C)=C1C3(C)C)[C@]1(OC(C)=O)CO[C@@H]1C[C@@H]2O`: on Tubulin (Homo sapiens) [10], the inhibition entry is “Active”.
`COc1ccc(/C=C\c2cc(OC)c(OC)c(OC)c2)cc1O` [COMBRETASTATIN A4] had an IC50 in the data set with MCF7 [9] of 9 nM.
`O=C(O)COc1ccc(-c2c3nc(c(-c4ccccc4)c4ccc(s4)c(-c4cccs4)c4nc(c(-c5ccc(OCC(=O)O)cc5)c5ccc2s5)C=C4)C=C3)cc1`: the Drug metabolism result with Colon 26 (Mus musculus) [11] is on record as “Not Active”.
For `CCN(CC)c1ccc2c(-c3ccccc3C(=O)OCN3CCN(/C=C/OC(=O)COc4ccc(-c5c6nc(c(-c7ccccc7)c7ccc(s7)c(-c7ccccc7)c7nc(c(-c8ccccc8)c8ccc5s8)C=C7)C=C6)cc4)CC3)c3ccc(=[N+](CC)CC)cc-3oc2c1.[Cl-]`, the results for the Drug uptake result with Mus musculus [12] and in the data set with Mus musculus [13] were “tde” and “Active”, respectively.
